Results from publication PMC6013806 (Chemical Science, 2016).
One block for each molecule: values may come before it.

Legend:
[1] = tested on: MMP-2 in rat renal myofibroblasts; experiment: MMP-2 levels by gelatin zymography, rat renal myofibroblasts; format: cell-based
Method in brief: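 Rat renal myofibroblasts were isolated from injured kidneys 3 days after unilateral ureteric obstruction. They were exposed to test compound at 16.8 nM (≃100 ng mL−1) for 72 h, with or without an RXFP1 antagonist (relaxin B-chain Arg13/Arg17→Lys); H2 relaxin was run at equivalent concentration. MMP-2 in media diluted 1:5–1:10 was read by gelatin zymography and densitometry. Three experiments were run in duplicate.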

[2] = target: T1, human RXFP1 (Homo sapiens, UniProt Q9HBX9); experiment: cAMP reporter gene assay, HEK-293T cells expressing human RXFP1; format: cell-based; conditions: HEK-293T cells stably expressing RXFP1
T1 sequence (Q9HBX9 1-757): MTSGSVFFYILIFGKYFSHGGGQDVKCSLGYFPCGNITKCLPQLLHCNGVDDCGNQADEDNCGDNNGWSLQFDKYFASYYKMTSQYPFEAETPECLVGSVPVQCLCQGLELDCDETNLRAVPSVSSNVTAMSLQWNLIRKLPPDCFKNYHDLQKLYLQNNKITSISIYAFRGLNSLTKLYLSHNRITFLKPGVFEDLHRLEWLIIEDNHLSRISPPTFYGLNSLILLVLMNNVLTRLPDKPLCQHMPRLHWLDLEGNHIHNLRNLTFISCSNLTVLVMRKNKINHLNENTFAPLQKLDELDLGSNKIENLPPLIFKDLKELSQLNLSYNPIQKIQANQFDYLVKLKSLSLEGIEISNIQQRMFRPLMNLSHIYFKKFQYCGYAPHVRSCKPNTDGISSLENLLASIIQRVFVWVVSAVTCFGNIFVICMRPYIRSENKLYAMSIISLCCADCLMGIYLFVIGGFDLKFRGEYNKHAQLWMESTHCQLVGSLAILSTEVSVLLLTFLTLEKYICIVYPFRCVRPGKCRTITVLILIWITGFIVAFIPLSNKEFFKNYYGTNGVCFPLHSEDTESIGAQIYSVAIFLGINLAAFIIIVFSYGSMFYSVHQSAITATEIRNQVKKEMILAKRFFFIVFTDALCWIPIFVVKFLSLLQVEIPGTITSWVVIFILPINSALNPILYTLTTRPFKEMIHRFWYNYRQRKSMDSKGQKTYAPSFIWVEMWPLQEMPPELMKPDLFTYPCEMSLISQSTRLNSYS
Method in brief: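 HEK-293T cells expressing human RXFP1 were co-transfected with a pCRE β-galactosidase cAMP reporter plasmid and plated. After 24 h they were incubated with increasing concentrations of test peptide in parallel with H2 relaxin. Points were run in triplicate, with ≥3 independent experiments; pEC50 values were derived.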

[3] = target: T1, human RXFP1; experiment: Competition binding with europium-labelled H2 relaxin in HEK-RXFP1 cells; conditions: HEK-293T cells stably expressing RXFP1; compared with B7-33
Method in brief: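 Whole-cell competition binding on HEK-293T cells stably transfected with RXFP1. Cells were grown in RPMI 1640 with 10% FCS, penicillin, streptomycin and 2 mM L-glutamine, then plated on poly-L-lysine-coated wells. Eu3+-labelled H2 relaxin was competed by increasing concentrations of unlabelled test peptide. % specific binding was measured in triplicate wells, repeated ≥3 times; one-site fit gave pIC50.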

[4] = cited from earlier work
[5] = cited from earlier work; remark: listed apart in the source
[6] = target: Relaxin Family Peptide Receptor 1 (RXFP1), human, stably expressed in HEK-293T cells (human) (UniProt Q9HBX9); experiment: competition binding with Eu3+-labelled H2 relaxin on whole cells

Molecule: Cc1cc(Cn2cnc3c2C[C@@H](C(=O)O)N(C(=O)C(c2ccccc2)c2ccccc2)C3)ccc1N(C)C [PD123319]
effect of antagonist alone on basal MMP-2 expression ([1]; antagonist alone): neither the RXFP1 nor AT2 receptor antagonists alone affected basal MMP-2 expression
effect of antagonist on MMP-promoting effects of B7-33 ([1]; rat renal myofibroblasts treated with B7-33): completely blocked

Molecule: AcB7-33: Acetylated B7-33 (Ac-VIKLCGRELVRAQIAICGMSTWSKRSL-NH2; cysteine pairing not given here; UniProt P04090 31-57, looked up, fragment)
cAMP activity at HEK-RXFP1 (in words) [2]: no change
binding affinity at HEK-RXFP1 (in words) [3]: no change

Molecule: B1-29: native H2 relaxin B-chain with 29 residues
functional activity [4]: functionally inactive
solubility in water [5]: insoluble in water

Results, then the molecule that gave them:

pKi [6]: 5.54
Molecule: B7-33 (H2 relaxin B-chain-only analogue) (peptide)

pKi [6]: 8.96
Molecule: Human gene-2 relaxin (ligand)
